Laboratory results published in ChEMBL document CHEMBL4196059, “Design, synthesis, and biological evaluation of stable β6.3-Helices: Discovery of non-hemolytic antibacterial peptides” (Eur J Med Chem, 2018).
The source made the active and inactive calls. The calls are words filed in the database; no cut-off is given here.

Assays:
[1] = Hemolytic activity against human RBC at 25 uM after 1 hr by Drabkin's assay relative to control; format: ADME, cell-based, Erythrocyte; details: human red blood cells (erythrocytes), read-out: Activity
Escherichia coli = test: Growth inhibition of Escherichia coli ATCC 25922 at 32 ug/ml after 18 hrs; format: functional; details: ATCC 25922, 18 h, read-out: GI
Outline: (§1)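 Mid-log cultures were prepared as above and seeded at 5×10^5 CFU/mL with compound at a final 32 μg/mL, then held static at 37 °C for 18 h. Growth was read as OD600. Percent inhibition was calculated against media-only and bacteria-only controls on the same plate.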

Cryptococcus neoformans = test: Growth inhibition of Cryptococcus neoformans H99 ATCC 208821 at 32 ug/ml after 24 hrs by resazurin dye-based microspectrophotometric assay; format: functional; details: var. grubii H99 ATCC 208821, 24 h, read-out: GI
Outline: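 Yeasts were grown 3 days on YPD agar at 30 °C, suspended from five colonies and diluted in YNB broth to a final 2.5×10^3 CFU/mL. Compound at a final 32 μg/mL; incubated 24 h at 35 °C without shaking. C. albicans was read at OD530. C. neoformans was read as OD600–570 after resazurin (0.001% final) and a further 2 h at 35 °C. Fluconazole was the standard.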

Staphylococcus aureus = test: Growth inhibition of methicillin-resistant Staphylococcus aureus ATCC 43300 at 32 ug/ml after 18 hrs; format: functional; details: ATCC 43300, 18 h, read-out: GI
Outline: (§2)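 Mid-log cultures in cation-adjusted Mueller Hinton broth were added at 5×10^5 CFU/mL to wells at a final compound concentration of 32 μg/mL. Plates stood at 37 °C for 18 h. Growth was read by OD600, and % inhibition was computed against media-only and untreated-bacteria controls.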

Pseudomonas aeruginosa = test: Growth inhibition of Pseudomonas aeruginosa ATCC 27853 at 32 ug/ml after 18 hrs; format: functional; details: ATCC 27853, 18 h, read-out: GI; outline: as §1
Candida albicans = test: Growth inhibition of Candida albicans ATCC 90028 at 32 ug/ml after 24 hrs by OD530 light-scattering microspectrophotometric method; details: ATCC 90028, 24 h, read-out: GI
Acinetobacter baumannii = test: Growth inhibition of Acinetobacter baumannii ATCC 19606 at 32 ug/ml after 18 hrs; format: functional; details: ATCC 19606 = CIP 70.34 = JCM 6841, 18 h, read-out: GI; outline: as §1
[2] = Induction of pore formation in DOPC vesicles at 20 uM after 3 hrs by carboxyfluorescein dye leakage assay; details: in the assay text read “after 3 mins” for “after 3 hrs”
Outline: (§3)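 POPC or DOPC liposomes were hydrated in 10 mM HEPES, 100 mM KCl, pH 7.4, containing 50 mM carboxyfluorescein. Size was checked by dynamic light scattering, and vesicles were used at 2.2×10^10 per mL. Peptide at 20 μM was equilibrated with vesicles for 3 min, and dye leakage was measured.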

[3] = Hemolytic activity against human RBC at 3.125 uM after 1 hr by Drabkin's assay relative to control; format: ADME, cell-based, Erythrocyte; details: human red blood cells (erythrocytes), read-out: Activity
[4] = Hemolytic activity against human RBC at 0.78 uM after 1 hr by Drabkin's assay relative to control; format: ADME, cell-based, Erythrocyte; details: human red blood cells (erythrocytes), read-out: Activity
Klebsiella pneumoniae = test: Growth inhibition of multidrug-resistant Klebsiella pneumoniae ATCC 700603 at 32 ug/ml after 18 hrs; format: functional; details: ATCC 700603, 18 h, read-out: GI; outline: as §2
[5] = Hemolytic activity against human RBC at 1.56 uM after 1 hr by Drabkin's assay relative to control; format: ADME, cell-based, Erythrocyte; details: human red blood cells (erythrocytes), read-out: Activity
[6] = Hemolytic activity against human RBC at 12.5 uM after 1 hr by Drabkin's assay relative to control; format: ADME, cell-based, Erythrocyte; details: human red blood cells (erythrocytes), read-out: Activity
[7] = Hemolytic activity against human RBC at 0.39 uM after 1 hr by Drabkin's assay relative to control; format: ADME, cell-based, Erythrocyte; details: human red blood cells (erythrocytes), read-out: Activity
[8] = Hemolytic activity against human RBC at 6.25 uM after 1 hr by Drabkin's assay relative to control; format: ADME, cell-based, Erythrocyte; details: human red blood cells (erythrocytes), read-out: Activity
Erythrocyte = test: Hemolytic activity against human RBC after 1 hr by Drabkin's assay; format: ADME, cell-based
[9] = Hemolytic activity against human RBC at 50 uM after 1 hr by Drabkin's assay relative to control; format: ADME, cell-based, Erythrocyte; details: human red blood cells (erythrocytes), read-out: Activity
Lipid bilayer [10] = test: Induction of pore formation in POPC vesicles at 20 uM after 3 hrs by carboxyfluorescein dye leakage assay; details: in the assay text read “after 3 mins” for “after 3 hrs”; outline: as §3
[11] = Hemolytic activity against human RBC at 100 uM after 1 hr by Drabkin's assay relative to control; format: ADME, cell-based, Erythrocyte; details: human red blood cells (erythrocytes), read-out: Activity
Lipid bilayer [12] = test: Binding affinity to POPC vesicles by surface plasmon resonance spectroscopy
Outline: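 SPR on a dextran chip carrying immobilized POPC liposomes, with running buffer of 10 mM HEPES and 100 mM KCl at pH 7.4. Peptides in PBS were flowed at 25 μL/min at 10–1000 μM, with reference-subtracted response units. KD and Rmax were fitted from maximum response versus concentration. Regeneration used 20 mM CHAPS followed by fresh liposomes.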

| Structure (SMILES) | hemolysis at 1 h, 25 µM [1] | inhibition of growth at 32 µg/mL (Escherichia coli) | inhibition of growth at 32 µg/mL (Cryptococcus neoformans) | inhibition of growth at 32 µg/mL (Staphylococcus aureus) | inhibition of growth at 32 µg/mL (Pseudomonas aeruginosa) | inhibition of growth at 32 µg/mL (Candida albicans) | inhibition of growth at 32 µg/mL (Acinetobacter baumannii) | Activity [2] | hemolysis at 1 h, 3.125 µM [3] | hemolysis at 1 h, 0.78 µM [4] | inhibition of growth at 32 µg/mL (Klebsiella pneumoniae) | hemolysis at 1 h, 1.56 µM [5] | hemolysis at 1 h, 12.5 µM [6] | hemolysis at 1 h, 0.39 µM [7] | hemolysis at 1 h, 6.25 µM [8] | Activity (Erythrocyte) | hemolysis at 1 h, 50 µM [9] | Activity (Lipid bilayer [10]) | hemolysis at 1 h, 100 µM [11] | other results |
| --- | --- | --- | --- | --- | --- | --- | --- | --- | --- | --- | --- | --- | --- | --- | --- | --- | --- | --- | --- | --- |
| O=CN1CCCN1C(=O)N1CCC[C@H]1C(=O)N1CCCN1C(=O)N1CCC[C@H]1C(=O)N1CCCN1C(=O)N1CCC[C@H]1C(=O)N1CCCN1C(=O)N1CCC[C@H]1C(=O)N1CCCN1C(=O)N1CCC[C@H]1C(=O)N1CCCN1C(=O)N1CCC[C@H]1C(=O)N1CCCN1C(=O)N1CCC[C@H]1C(=O)N1CCCN1C(=O)N1CCC[C@H]1C(=O)NCCO | -0.23% | 3.23% | -8.24% | 16.5% | -4.91% | 5.4% | 12.3% | inactive | 0.02% | 0.08% | 3.23% | -0.17% | -0.23% | -0.11% | -0.17% | Dose-dependent effect | -0.17% | – | – | – |
| O=CN1CCCN1C(=O)N1CCC[C@H]1C(=O)N1CCCN1C(=O)N1CCC[C@H]1C(=O)N1CCCN1C(=O)N1CCC[C@H]1C(=O)N1CCCN1C(=O)N1CCC[C@H]1C(=O)N1CCCN1C(=O)N1CCC[C@H]1C(=O)N1CCCN1C(=O)N1CCC[C@H]1C(=O)N1CCCN1C(=O)N1CCC[C@H]1C(=O)NCCO | 0.41% | 5.64% | -8.29% | 13.7% | -5.12% | 3.52% | 6.14% | – | -0.045% | 0.072% | 5.64% | -0.049% | -0.045% | 0.023% | -0.29% | Dose-dependent effect | 0.4% | inactive | 1.4% | – |
| CC(C)(C)OC(=O)[C@@H]1CCCN1C(=O)N1CCCN1C(=O)[C@@H]1CCCN1C(=O)N1CCCN1C(=O)[C@@H]1CCCN1C(=O)N1CCCN1C(=O)[C@@H]1CCCN1C(=O)N1CCCN1C(=O)OCc1ccccc1 | 0% | -3.42% | -0.865% | 13.6% | -8.9% | 4.13% | 30.2% | – | 0.181% | 0% | -3.42% | 0.361% | -0.09% | 0.08% | 0.09% | Dose-dependent effect | -0.09% | inactive | 0% | – |
| O=C(O)[C@@H]1CCCN1C(=O)N1CCCN1C(=O)[C@@H]1CCCN1C(=O)N1CCCN1C(=O)[C@@H]1CCCN1C(=O)N1CCCN1C(=O)[C@@H]1CCCN1C(=O)N1CCCN1C(=O)[C@@H]1CCCN1C(=O)N1CCCN1C(=O)[C@@H]1CCCN1C(=O)N1CCCN1C(=O)[C@@H]1CCCN1C(=O)N1CCCN1C(=O)[C@@H]1CCCN1C(=O)N1CCCN1C(=O)OCc1ccccc1 | -0.181% | 4.92% | -1.86% | 1.14% | -9.17% | 2.73% | 4.46% | – | 0.271% | -0.181% | 4.92% | -0.452% | 0.181% | -0.271% | -0.09% | Dose-dependent effect | -0.361% | inactive | -0.271% | – |
| O=C(O)[C@@H]1CCCN1C(=O)N1CCCN1C(=O)[C@@H]1CCCN1C(=O)N1CCCN1C(=O)[C@@H]1CCCN1C(=O)N1CCCN1C(=O)[C@@H]1CCCN1C(=O)N1CCCN1C(=O)OCc1ccccc1 | -0.361% | 4.23% | -5.78% | 27% | -6.53% | 3.59% | 14% | – | 0.452% | 0.09% | 4.23% | 0.542% | 0.09% | 0.09% | 0.452% | Dose-dependent effect | 0.09% | inactive | 0.542% | – |
| CC(=O)N1CCCN1C(=O)N1CCC[C@H]1C(=O)N1CCCN1C(=O)N1CCC[C@H]1C(=O)N1CCCN1C(=O)N1CCC[C@H]1C(=O)N1CCCN1C(=O)N1CCC[C@H]1C(=O)N1CCCN1C(=O)N1CCC[C@H]1C(=O)N1CCCN1C(=O)N1CCC[C@H]1C(=O)N1CCCN1C(=O)N1CCC[C@H]1C(=O)N1CCCN1C(=O)N1CCC[C@H]1C(=O)NCCO | 0% | 10.7% | -0.86% | 16.5% | -0.44% | 2.45% | 6.55% | inactive | -0.12% | -0.16% | 10.7% | -0.12% | -0.33% | – | 0.08% | Dose-dependent effect | -0.57% | – | – | Kd (Lipid bilayer [12]): 610 µM; Rmax (Lipid bilayer [12]): 460 |
| CC(C)(C)OC(=O)[C@@H]1CCCN1C(=O)N1CCCN1C(=O)[C@@H]1CCCN1C(=O)N1CCCN1C(=O)[C@@H]1CCCN1C(=O)N1CCCN1C(=O)[C@@H]1CCCN1C(=O)N1CCCN1C(=O)[C@@H]1CCCN1C(=O)N1CCCN1C(=O)[C@@H]1CCCN1C(=O)N1CCCN1C(=O)[C@@H]1CCCN1C(=O)N1CCCN1C(=O)[C@@H]1CCCN1C(=O)N1CCCN1C(=O)[C@@H]1CCCN1C(=O)N1CCCN1C(=O)[C@@H]1CCCN1C(=O)N1CCCN1C(=O)[C@@H]1CCCN1C(=O)N1CCCN1C(=O)[C@@H]1CCCN1C(=O)N1CCCN1C(=O)[C@@H]1CCCN1C(=O)N1CCCN1C(=O)[C@@H]1CCCN1C(=O)N1CCCN1C(=O)[C@@H]1CCCN1C(=O)N1CCCN1C(=O)[C@@H]1CCCN1C(=O)N1CCCN1C(=O)OCc1ccccc1 | -0.49% | 8.57% | -1.18% | 25.3% | -0.85% | 4.41% | -19% | inactive | -0.33% | -0.2% | 8.57% | -0.16% | -0.33% | -0.24% | -0.24% | Dose-dependent effect | -0.55% | – | – | – |
